Experimental data reported in ChEMBL document CHEMBL1138380, “4-Aminopyrimidines as novel HIV-1 inhibitors” (Bioorg Med Chem Lett, 2007).

How the values were obtained:
[1] = Cytotoxicity against HEK293T cells after 48 hrs; type: cell-based, HEK-293T; conditions: human
Procedure, shortened: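 293T cells seeded at 700 cells/well in 1536-well format and cultured 24 h at 37 °C under 5% CO2. Compounds serially diluted in DMSO were added. After culture, viability was read by Alamar Blue diluted 1:1 in DMEM, incubated 4 h at room temperature, with fluorescence intensity measured.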

[2] = tested on: Human immunodeficiency virus; assay: Antiviral activity against HIV in HEK293T cells after 48 hrs; type: functional, organism-based; conditions: Human immunodeficiency virus 1, HEK-293T
Procedure, shortened: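 HEK 293T cells grown in DMEM with 10% FBS and Pen/Strep/glutamine, seeded at 700 cells/well in 1536-well format, then cultured 24 h at 37 °C under 5% CO2. Compounds serially diluted in DMSO were added and incubated 1 h at 37 °C. Cells were then infected with HIV reporter virus at MOI ~1.0 and cultured 48 h at 37 °C. Read-out was luciferase activity.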

Compound: CCc1ncnc(NC(CC)c2ccc(N(C)C)cc2)c1Cl (stereo not drawn)
- CC50 at 48 h [1]: > 10000 nM
- EC50 [2]: 341 nM

Compound: CCc1ncnc(NC(CC)c2ccc(-c3ccccc3)cc2)c1Cl (stereo not drawn)
- CC50 at 48 h [1]: > 10000 nM
- EC50 [2]: 17 nM

Compound: CCc1ncnc(NC(C)c2ccc(NC(C)=O)cc2)c1Cl (stereo not drawn)
- CC50 at 48 h [1]: > 10000 nM
- EC50 [2]: 1190 nM

Compound: CCc1ncnc(NC(C)c2ccc(OC(=O)NCCOCCOCCOCCNC(C)=O)cc2)c1Cl (stereo not drawn)
- CC50 at 48 h [1]: > 10000 nM
- EC50 [2]: 190 nM

Compound: CCc1ncnc(NC(C)c2ccc3ccccc3c2)c1Cl (stereo not drawn)
- CC50 at 48 h [1]: > 10000 nM
- EC50 [2]: 139 nM

Compound: CCc1ncnc(NC(C)c2cc3cccc(OC)c3o2)c1Cl (stereo not drawn)
- CC50 at 48 h [1]: > 10000 nM
- EC50 [2]: 691 nM

Compound: CCc1ncnc(NC(C)c2ccc(NC(=O)CCCC[C@@H]3SC[C@@H]4NC(=O)N[C@@H]43)cc2)c1Cl (stereo partly drawn)
- CC50 at 48 h [1]: > 10000 nM
- EC50 [2]: 622 nM

Compound: CCc1ncnc(NC(C)c2ccc(NC(=O)N(C)CCOCCN(C)C(C)=O)cc2)c1Cl (stereo not drawn)
- CC50 at 48 h [1]: > 10000 nM
- EC50 [2]: 3020 nM

Compound: CCc1ncnc(NC(CC)c2ccc(Oc3ncnc4ccccc34)cc2)c1Cl (stereo not drawn)
- CC50 at 48 h [1]: > 10000 nM
- EC50 [2]: 48 nM

Compound: CCc1ncnc(NCc2ccc(C(C)(C)C)cc2)c1Cl
- CC50 at 48 h [1]: > 10000 nM
- EC50 [2]: 331 nM

Compound: CCc1ncnc(N(C)C(C)c2ccc(OC(=O)N(C)CCOCCN(C)C(C)=O)cc2)c1Cl (stereo not drawn)
- CC50 at 48 h [1]: > 10000 nM
- EC50 [2]: > 10000 nM

Compound: CCc1ncnc(NC(CC)c2ccc([N+](=O)[O-])cc2)c1Cl (stereo not drawn)
- CC50 at 48 h [1]: > 10000 nM
- EC50 [2]: 2660 nM

Compound: O=C1Nc2ccc(Cl)cc2C(C#CC2CC2)(C(F)(F)F)O1 (single isomer, unassigned) [EFAVIRENZ]
- CC50 at 48 h [1]: 10000 nM
- EC50 [2]: 0.5 nM

Compound: CCC(Nc1cc(COC)ncn1)c1ccc(Oc2ccc(F)cc2)cc1 (stereo not drawn)
- CC50 at 48 h [1]: > 10000 nM
- EC50 [2]: 31 nM

Compound: CCc1ncnc(NC(C)c2ccc3ccccc3n2)c1Cl (stereo not drawn)
- CC50 at 48 h [1]: > 10000 nM
- EC50 [2]: 42 nM

Compound: CCc1ncnc(NC(C)c2ccc(OC(=O)N(C)CCCN(C)C(C)=O)cc2)c1Cl (stereo not drawn)
- CC50 at 48 h [1]: > 10000 nM
- EC50 [2]: 327 nM

Compound: CCc1ncnc(NC(C)c2ccc(OC(=O)N(C)CCOCCN(C)C(C)=O)cc2)c1Cl (stereo not drawn)
- CC50 at 48 h [1]: > 10000 nM
- EC50 [2]: 4 nM

Compound: CCc1ncnc(NC(C)c2ccc3c(c2)NCCO3)c1Cl (stereo not drawn)
- CC50 at 48 h [1]: > 10000 nM
- EC50 [2]: 29 nM

Compound: CCc1ncnc(NC(C)c2cc3c(cc2O)CCCC3)c1Cl (stereo not drawn)
- CC50 at 48 h [1]: > 10000 nM
- EC50 [2]: 778 nM

Compound: CCc1ncnc(NC(C)c2ccc(OC(=O)NCCOCCNC(C)=O)cc2)c1Cl (stereo not drawn)
- CC50 at 48 h [1]: > 10000 nM
- EC50 [2]: 5 nM

Compound: CCc1ncnc(NC(C)c2ccc3c(c2)CCCC3)c1Cl (stereo not drawn)
- CC50 at 48 h [1]: > 10000 nM
- EC50 [2]: 170 nM

Compound: CCc1ncnc(N(C)C(C)c2ccc(OC(=O)N(C)C)cc2)c1Cl (stereo not drawn)
- CC50 at 48 h [1]: > 10000 nM
- EC50 [2]: > 10000 nM

Compound: CCC(Nc1cc(C)ncn1)c1ccc(Oc2ccc(F)cc2)cc1 (stereo not drawn)
- CC50 at 48 h [1]: > 10000 nM
- EC50 [2]: 324 nM

Compound: CCc1ncnc(NC(C)c2ccc3c(c2)N=C(NCCO)CO3)c1Cl (stereo not drawn)
- CC50 at 48 h [1]: > 10000 nM
- EC50 [2]: 353 nM

Compound: CCc1ncnc(NC(C)c2ccc(OC(=O)NCCCNC(C)=O)cc2)c1Cl (stereo not drawn)
- CC50 at 48 h [1]: > 10000 nM
- EC50 [2]: 190 nM

Compound: CCc1ncnc(NC(C)c2ccc(OC(=O)N(C)C)cc2)c1Cl (stereo not drawn)
- CC50 at 48 h [1]: > 10000 nM
- EC50 [2]: 4 nM

Compound: CCc1ncnc(NC(C)c2ccc(OC(=O)NCCCOCCCNC(C)=O)cc2)c1Cl (stereo not drawn)
- CC50 at 48 h [1]: > 10000 nM
- EC50 [2]: 5 nM

Compound: CCCc1cc(NC(CC)c2ccc(Oc3ccc(F)cc3)cc2)ncn1 (stereo not drawn)
- CC50 at 48 h [1]: > 10000 nM
- EC50 [2]: 96 nM

Compound: CCc1ncnc(NC(C)c2ccc(C(C)(C)C)cc2)c1Cl (stereo not drawn)
- CC50 at 48 h [1]: > 10000 nM
- EC50 [2]: 16 nM

Compound: CCc1ncnc(NC(C)c2sc3ccccc3c2C)c1Cl (stereo not drawn)
- CC50 at 48 h [1]: > 10000 nM
- EC50 [2]: 816 nM

Compound: Cc1ccnc2c1NC(=O)c1cccnc1N2C1CC1 [NEVIRAPINE]
- CC50 at 48 h [1]: > 10000 nM
- EC50 [2]: 50 nM

Compound: CCc1nc(C)nc(NC(CC)c2ccc(Oc3ccc(F)cc3)cc2)c1Br (stereo not drawn)
- CC50 at 48 h [1]: > 10000 nM
- EC50 [2]: 18 nM

Compound: CCc1ncnc(NC(C)c2cccc3ccccc23)c1Cl (stereo not drawn)
- CC50 at 48 h [1]: > 10000 nM
- EC50 [2]: 95 nM

Compound: CCc1ncnc(NC(CC)c2ccc(Oc3ccc(F)cc3)cc2)c1Br (stereo not drawn)
- CC50 at 48 h [1]: > 10000 nM
- EC50 [2]: 3 nM

Compound: CCC(Nc1nc(C)nc(Cl)c1N)c1ccc(Oc2ccc(F)cc2)cc1 (stereo not drawn)
- CC50 at 48 h [1]: > 10000 nM
- EC50 [2]: 15 nM

Compound: CCc1ncnc(NC(C)c2ccc(NC(=O)N(C)CCCN(C)C(C)=O)cc2)c1Cl (stereo not drawn)
- CC50 at 48 h [1]: > 10000 nM
- EC50 [2]: 4890 nM

Compound: CCc1ncnc(NC(CC)c2ccc(C(C)(C)C)cc2)c1Cl (stereo not drawn)
- CC50 at 48 h [1]: > 10000 nM
- EC50 [2]: 28 nM

Compound: CCc1ncnc(NC(C)c2ccc3c(c2)N(C(C)=O)CCO3)c1Cl (stereo not drawn)
- CC50 at 48 h [1]: > 10000 nM
- EC50 [2]: 35 nM

Compound: CCCc1ncnc(NC(CC)c2ccc(Oc3ccc(F)cc3)cc2)c1Br (stereo not drawn)
- CC50 at 48 h [1]: > 10000 nM
- EC50 [2]: 760 nM
